Test system: MS2 coat protein
Assay: apparent Kd, MS2 coat protein; higher = weaker binding; RNA-MaP array; FMN 200 µM where present
Outline: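 Binding was read on Illumina sequencing-chip clusters where stalled E. coli RNA polymerase had transcribed each design. A titration of SNAP-549-labelled MS2 coat protein began at 0.7 or 1.5 nM and doubled to 3 µM, once without ligand and once with constant ligand, in 100 mM Tris-HCl pH 7.5, 80 mM KCl, 4 mM MgCl2, BSA, DTT, yeast tRNA and Tween-20. The apparent Kd is the median of filtered per-cluster binding-curve fits, based on green signal normalised to red-channel RNA signal and control-cluster median Fmax.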

[1] = designed as: ON switch for flavin mononucleotide, no ligand
[2] = ligand present: flavin mononucleotide, designed as: ON switch for flavin mononucleotide
[3] = designed as: OFF switch for flavin mononucleotide, no ligand
[4] = ligand present: flavin mononucleotide, designed as: OFF switch for flavin mononucleotide

CAGCGCUGUCGAGAGGAUAUGCGGUGAUGGACAUGAGGAUCACCCAUGUUAGCGACAGCAUCACGGCAGAAGGCUCUACCCGCUG
apparent Kd [1]: 13.2 nM
apparent Kd [2]: 12.8 nM

GGUGCUAUGUAGAAGGCAGAUCUGAUUCAGAUCUGAGGAUAUACAUGAGGAUCACCCAUGUUAUGCACCAGCACGAGAGUGCAA
apparent Kd [3]: 7.12 nM
apparent Kd [4]: 12.8 nM

ACUAGAUGAGGAUAUGCAUGUUUUCGUGUUCUUCUAGAUUAACAUGAGGAUCACCCAUGUAGAAGGCGUCAUUU
apparent Kd [3]: 81 nM
apparent Kd [4]: 118 nM

AAAUUUAACGAAGGAUAUGCUUACAUGAGGAUCACCCAUGUGUGCCUUGUGUUGCUGAUUAGGUUGCAGAAGGUCGUAUACAUA
apparent Kd [3]: 124 nM
apparent Kd [4]: 684 nM

UAAUCGUUGCAGAAGGUUAUUAUUUUAUCGUGUCUCUUAACAUGAGGAUCACCCAUGUUUUUGAUGAAGGAUAUGCAACGGUAG
apparent Kd [3]: 7.54 nM
apparent Kd [4]: 7.09 nM

ACUAAAGAAGGAUAUACUAACGAACCUCAAACAUAGAUAAGACAUGAGGAUCACCCAUGUAGAAGGUCUAGACU
apparent Kd [3]: 44.2 nM
apparent Kd [4]: 37.4 nM

GUAGCAUACCAAGGAUAUUCAGGGCUUGGAUAGACAUGAGGAUCACCCAUGUGGCGAAAGCCUAGGGAGAAGGUGGAAUGCUAC
apparent Kd [1]: 16.7 nM
apparent Kd [2]: 15.2 nM

GCCAUGCUGGUGACGGAUAACACAUGAGGAUCACCCAUGUACAGAAGGCGGAAUUAGCGUAGGACCGAGGAUAUGUGCGUGAGG
apparent Kd [3]: 30.8 nM
apparent Kd [4]: 42.3 nM

GGGUACAUCGGAGGAUAUCAUUUAAAUACAUGAGGAUCACCCAUGUCGAUGGAGACAUCGGAGAUUGAGAAGGCCGAUGUACCG
apparent Kd [1]: 7.9 nM
apparent Kd [2]: 5.57 nM

AACCUCGGAGGAUAUACCUACCGAUUCACAAGUGUCACAUCACAUGAGGAUCACCCAUGUAGAAGGUCGAGGCG
apparent Kd [3]: 30 nM
apparent Kd [4]: 97.1 nM

UGAUAGGACAGAGGAUAUGCUGAUAGGAUCUACUAUCGAAGAAUCCUCACAUGAGGAUCACCCAUGUAGAAGGCUGUCCUAUCU
apparent Kd [3]: 12 nM
apparent Kd [4]: 143 nM

AAUUAUUUACAGAAGGAGUAAGAUUUUGUAUUACUAGGAUAUGUUAACAUGAGGAUCACCCAUGUGUUUGUUGGUUUUUUAUGU
apparent Kd [3]: 16.1 nM
apparent Kd [4]: 14.8 nM

GGUACUCAAAGAGUACCAAUACGAACAUGAGGAUCACCCAUGUAGGAUAUGCUACUCACAGAGUAGCAGAAGGACAUGUGCCUA
apparent Kd [3]: 20.8 nM
apparent Kd [4]: 136 nM

GCCAGUUAUGUAGGAUAUGCGAGGCGAGCCUGAGCAGAAGGACAUGAGGAUCACCCAUGUAUUGCGGUUUAAGUUCUGAUCGCU
apparent Kd [3]: 22.2 nM
apparent Kd [4]: 47.2 nM

AGCGUAUGAACAUGAGGAUCACCCAUGUAAACGGAAACGAAUGAGGAUAUCGAUAGCAAAGCUAUCGAGAAGGCAUGGGACGCU
apparent Kd [1]: 159 nM
apparent Kd [2]: 36.4 nM

CCCACGAAAGUCGAACGAUGUACGAGAAGGACAAUAACAUGACAUGAGGAUCACCCAUGUGCCAUGUAGGAUAUCGUACAUGGG
apparent Kd [3]: 8.55 nM
apparent Kd [4]: 8.17 nM

AUAAUUUUAUAUUUCUUUUUAUUCAGAAGGCAUAACAUGAGGAUCACCCAUGUAAAUUAAUGUUAUGAGGAUAUGAUUUGGUUA
apparent Kd [3]: 24.2 nM
apparent Kd [4]: 105 nM

AGUUUACAUGAGGAUCACCCAUGUGAGGAUAUGGAAUCGCUGGCCGUAGCCAGUGGUUCCAGAAGGCGCGUGAU
apparent Kd [3]: 99 nM
apparent Kd [4]: 187 nM

AAAACACAUGAGGAUCACCCAUGUGAGGAUAUGUCCAUGCUCGGCAAACCGGGCAUGGACAGAAGGCACAUAAA
apparent Kd [3]: 45 nM
apparent Kd [4]: 46.7 nM

UAGAAUCGAGGAUAUACAUGAGGAUCACCCAUGUGUGGCCAUUUGGUGUGGUCGUCAGGUAGAAGGCGAUUACA
apparent Kd [3]: 160 nM
apparent Kd [4]: 15.6 nM

AACGAGCAAGAUUAUUAUGAAUAAACAUGAGGAUCACCCAUGUAGGAUAUGCAGUGGAAUACACUGCAGAAGGACAUAAGCUCG
apparent Kd [3]: 7.2 nM
apparent Kd [4]: 19 nM

GGAGAUUACUCAGGAUAUCGCUAGACCUACAUGAGGAUCACCCAUGUGGGUGACGCGGUGGGCUACGAGAAGGGAGAAGUGCCC
apparent Kd [3]: 8.9 nM
apparent Kd [4]: 8.53 nM

UGUUGUUCAGGAUAUGGUGUGUUAUACAUGAGGAUCACCCAUGUGGGUCCUGAUUUGGCGUCAGAAGGGAAUGUUG
apparent Kd [3]: 486 nM
apparent Kd [4]: 406 nM

AAGCGAGGGACAGGAUAUGCGGCAAAACUCGCCGCAGAAGGGUCGACAUGAGGAUCACCCAUGUCCUUACGCUCCAAGUAGAGG
apparent Kd [1]: 213 nM
apparent Kd [2]: 359 nM

UGGUACAAGGGAGGAUAUGGGAAGAUACAUGAGGAUCACCCAUGUUUAAGAAUGCCGAGAGGCAACUAGAAGGCCCUAGUACCU
apparent Kd [1]: 506 nM
apparent Kd [2]: 20.4 nM

AAAGGAGGGAGGACCGUACAUGAGGAUCACCCAUGUAUAUCACAGGAUAUAGCAUGUUUAGGCAUCUAGAAGGGUGAUCGGUCA
apparent Kd [1]: 186 nM
apparent Kd [2]: 37.7 nM

ACCUCACAUGAGGAUCACCCAUGUAAGGAUAUCUUCGCUUUGACGUUGUUCUAUGCGAAGAGAAGGUACACGGC
apparent Kd [3]: 28.3 nM
apparent Kd [4]: 111 nM

CUGCCUUAUGAGAAGGCGAUCAUGAAACAUGAUCGAGGAUAUCAUGUAAACAUGAGGAUCACCCAUGUAUGGGUAUUAUGGUAG
apparent Kd [1]: 529 nM
apparent Kd [2]: 74.5 nM

CUUAUGUGAGGAUAUGGUGUUGGCCACAGGAAAAAGAUUCUCCAGAAGGCACAUGAGGAUCACCCAUGUAGUGA
apparent Kd [3]: 51.3 nM
apparent Kd [4]: 120 nM

GCUUGUGAAGGAUAUACUGGCGGCAUGCGCUCGGCGCGCGCACAUGAGGAUCACCCAUGUAGAAGGUCAAACGU
apparent Kd [3]: 20.2 nM
apparent Kd [4]: 20.2 nM

GGCCUGCAGCUAGGAUAUGGGCGAUCACAUGAGGAUCACCCAUGUCAACAUCAAAACAAGAUUAACCAGAAGGAGCCGCGAGUU
apparent Kd [1]: 26.5 nM
apparent Kd [2]: 211 nM

GAAUAAUUGAUCCAAUUUAUCUACAUGAGGAUCACCCAUGUGCAGGAUAUCGUAAUAUUUAAUUACGAGAAGGGCAAGAACGGU
apparent Kd [3]: 281 nM
apparent Kd [4]: 425 nM

GUGCCUUGGGAGAAGGCCGUAUGCAAAGCAUACGGAGGAUAUCCAUACCGGAAACGGACAUGAGGAUCACCCAUGUGGCACAAA
apparent Kd [1]: 15.1 nM
apparent Kd [2]: 6.03 nM

UACAUCACGUAAGGAUAUACACGGGUUUCAAGAGUAGAAGGUACAAACAUGAGGAUCACCCAUGUAGACAUGGUUAAUAUUGUA
apparent Kd [1]: 54.3 nM
apparent Kd [2]: 40.6 nM

GAGUGACAUGAGGAUCACCCAUGUGAGGAUAUCGGCCGGACCUUGUUAGCUUCCACCGCGAGAAGGCACAUCGG
apparent Kd [3]: 23.3 nM
apparent Kd [4]: 27.9 nM

GGCACCAUCACAGGAUAUGCUUUCUUUUGGGAAGCAGAAGGGUGUAACAUGAGGAUCACCCAUGUGGUGCCAGGGCGUGAGCCC
apparent Kd [1]: 175 nM
apparent Kd [2]: 14 nM

AACAUGUCAGGAUAUGCGAAGGCGUCUGACAGACGAGGCUAGCAGAAGGGACAUGAGGAUCACCCAUGUAAAAA
apparent Kd [3]: 98.9 nM
apparent Kd [4]: 129 nM

UAUGGUUAAGUCAGGAUAUGCUCGUAGAGGUCUAUGCAGAAGGGACAUGAGGAUCACCCAUGUAAGGUCGUGUU
apparent Kd [3]: 39.9 nM
apparent Kd [4]: 66.3 nM

CACCGACCCUAUGUGUUCUAGACAUGAGGAUCACCCAUGUAUAGAAGGGUCUUCGCGAAACGCAGACAGGAUAUGUACAGGAGU
apparent Kd [3]: 6.58 nM
apparent Kd [4]: 9.89 nM

AGCUACGUUUCGUAGCAGCUAGGUGAGGAUAUUCAAUUUUUCACAUGAGGAUCACCCAUGUAUGUGAAGAAGGCGCCUAGAAAC
apparent Kd [1]: 10.8 nM
apparent Kd [2]: 5.07 nM

AUACAUGAGGAUCACCCAUGUUACAUGGCCUUGAUAGAUUGUAGAAGGAUGUUAUUAUUUUUUUCAUAGGAUAUACUAUUUAGU
apparent Kd [3]: 120 nM
apparent Kd [4]: 105 nM

GGGUUGGGAGGAUAUCCAAUAUAUGACAUGAGGAUCACCCAUGUUUCCACUCGUACCUCCGGAGAAGGCCCUUCCC
apparent Kd [3]: 19.3 nM
apparent Kd [4]: 20 nM

CUGAUGUGAGGAUAUCUAAAAGAAACUGGGCAAAAUACCAGAGAGAAGGCACAUGAGGAUCACCCAUGUAACGA
apparent Kd [3]: 19.1 nM
apparent Kd [4]: 69.5 nM

GGAGCACAUGAAUACAUGAGGAUCACCCAUGUCGAAUGAUAUGAGGAUAUGCAUCGGAAAACGAUGUAGAAGGCAUAGUGCUCC
apparent Kd [1]: 60 nM
apparent Kd [2]: 11.4 nM

CCUGGAUCAUGAGGAUAUGGCACCUUAUUGGUGCCAGAAGGCAUGUCUUUUGACAUGAGGAUCACCCAUGUAAUAAAUUCCAGG
apparent Kd [1]: 933 nM
apparent Kd [2]: 131 nM

GCGUCAGAAUUAAUUGUGACAGGCAGAAGGCCAUAUCUUAUGUCAGACAUGAGGAUCACCCAUGUGGAGGAUAUGCAGUUACAC
apparent Kd [3]: 11.5 nM
apparent Kd [4]: 19.1 nM

GCCAGUUGAGGAUAUGCAGGUGGGUGCCCUGAUCCUCUGUUACAUGAGGAUCACCCAUGUAGAAGGCAAUGUCA
apparent Kd [3]: 92.4 nM
apparent Kd [4]: 123 nM

GUAGUACAUGAGGAUCACCCAUGUGUGGGCGCGUGAGGAUAUGUCCGUACCUGGCGUACGAUAGAAGGCAUGGUGC
apparent Kd [1]: 53.3 nM
apparent Kd [2]: 28.4 nM

Source: the EternaBench riboswitch data
